Legend:
[1] = n-Octanol/phosphate buffer partition coefficient, logP of the compound at pH 7.4 incubated for 85 mins by shake-flask method; type: physicochemical
How it was run: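 Octanol–water partition by shake-flask: n-octanol with 0.15 M phosphate buffer pH 7.4 at 10:1 volumes. Buffer-phase absorbance read before mixing, then shaken 50 min and centrifuged at 2500 rpm for 35 min. Buffer absorbance read again; P = (Ai−Af)/Af × Vw/Vo.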

Hs-578T = experiment: Antiproliferative activity against human Hs-578T cells assessed as cell growth inhibition at 10 uM incubated for 48 hrs by sulforhodamine B assay relative to control; type: functional
How it was run: (§1)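 NCI-60 single-dose screen at 10^-5 M. Cells grown in RPMI 1640 with 5% FBS and 2 mM L-glutamine, plated at 5,000–40,000 cells/well, and preincubated 24 h. Drug (DMSO stock) added and incubated 48 h at 37 °C, 5% CO2. Adherent cells fixed with cold TCA, stained with 0.4% SRB in 1% acetic acid, dye solubilized in 10 mM trizma base, A515 read. Percent growth taken against time-zero and untreated control.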

MDA-MB-231 = experiment: Antiproliferative activity against human MDA-MB-231 cells assessed as cell growth inhibition at 10 uM incubated for 48 hrs by sulforhodamine B assay relative to control; type: functional; how it was run: as §1
MCF7 = experiment: Antiproliferative activity against human MCF7 cells assessed as cell growth inhibition at 10 uM incubated for 48 hrs by sulforhodamine B assay relative to control; type: functional; how it was run: as §1
PC-3 = experiment: Antiproliferative activity against human PC-3 cells assessed as cell growth inhibition at 10 uM incubated for 48 hrs by sulforhodamine B assay relative to control; type: functional; how it was run: as §1
UO-31 = experiment: Antiproliferative activity against human UO-31 cells assessed as cell growth inhibition at 10 uM incubated for 48 hrs by sulforhodamine B assay relative to control; type: functional; how it was run: as §1
SN12C = experiment: Antiproliferative activity against human SN12C cells assessed as cell growth inhibition at 10 uM incubated for 48 hrs by sulforhodamine B assay relative to control; type: functional; how it was run: as §1
ACHN = experiment: Antiproliferative activity against human ACHN cells assessed as cell growth inhibition at 10 uM incubated for 48 hrs by sulforhodamine B assay relative to control; type: functional
How it was run: (§2)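 Single-dose NCI-60 prescreen at 10^-5 M. Cells in RPMI 1640 with 5% FBS and 2 mM L-glutamine, seeded 5,000–40,000 cells/well with 24 h preincubation, then drug exposure for 48 h at 37 °C under 5% CO2. Growth read by SRB staining of TCA-fixed cells at 515 nm against time-zero and untreated controls. Negative growth values denote cell kill.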

A498 = experiment: Antiproliferative activity against human A498 cells assessed as cell growth inhibition at 10 uM incubated for 48 hrs by sulforhodamine B assay relative to control; type: functional; how it was run: as §2
786-0 = experiment: Antiproliferative activity against human 786-0 cells assessed as cell growth inhibition at 10 uM incubated for 48 hrs by sulforhodamine B assay relative to control; type: functional; how it was run: as §2
NCI/ADR-RES = experiment: Antiproliferative activity against human NCI/ADR-RES cells assessed as cell growth inhibition at 10 uM incubated for 48 hrs by sulforhodamine B assay relative to control; type: functional; how it was run: as §1
OVCAR-3 = experiment: Antiproliferative activity against human OVCAR-3 cells assessed as cell growth inhibition at 10 uM incubated for 48 hrs by sulforhodamine B assay relative to control; type: functional; how it was run: as §1
IGROV-1 = experiment: Antiproliferative activity against human IGROV-1 cells assessed as cell growth inhibition at 10 uM incubated for 48 hrs by sulforhodamine B assay relative to control; type: functional; how it was run: as §1
SK-MEL-5 = experiment: Antiproliferative activity against human SK-MEL-5 cells assessed as cell growth inhibition at 10 uM incubated for 48 hrs by sulforhodamine B assay relative to control; type: functional; how it was run: as §1
SK-MEL-2 = experiment: Antiproliferative activity against human SK-MEL-2 cells assessed as cell growth inhibition at 10 uM incubated for 48 hrs by sulforhodamine B assay relative to control; type: functional; how it was run: as §1
M14 = experiment: Antiproliferative activity against human M14 cells assessed as cell growth inhibition at 10 uM incubated for 48 hrs by sulforhodamine B assay relative to control; type: functional; how it was run: as §1
LOX IMVI = experiment: Antiproliferative activity against human LOX IMVI cells assessed as cell growth inhibition at 10 uM incubated for 48 hrs by sulforhodamine B assay relative to control; type: functional; how it was run: as §1
U-251 = experiment: Antiproliferative activity against human U-251 cells assessed as cell growth inhibition at 10 uM incubated for 48 hrs by sulforhodamine B assay relative to control; type: functional; how it was run: as §1
SF-539 = experiment: Antiproliferative activity against human SF-539 cells assessed as cell growth inhibition at 10 uM incubated for 48 hrs by sulforhodamine B assay relative to control; type: functional; how it was run: as §1
SF-295 = experiment: Antiproliferative activity against human SF-295 cells assessed as cell growth inhibition at 10 uM incubated for 48 hrs by sulforhodamine B assay relative to control; type: functional; how it was run: as §1
SF-268 = experiment: Antiproliferative activity against human SF-268 cells assessed as cell growth inhibition at 10 uM incubated for 48 hrs by sulforhodamine B assay relative to control; type: functional; how it was run: as §1
HCT-116 = experiment: Antiproliferative activity against human HCT-116 cells assessed as cell growth inhibition at 10 uM incubated for 48 hrs by sulforhodamine B assay relative to control; type: functional
How it was run: (§3)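 NCI-60 one-dose prescreen at 10^-5 M. Cells grown in RPMI 1640 with 5% FBS and 2 mM glutamine, preincubated 24 h, then exposed 48 h at 37 °C. Adherent lines TCA-fixed, SRB-stained, A515 read. Growth percent relative to time-zero and control; negative values mean cell kill.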

NCI-H522 = experiment: Antiproliferative activity against human NCI-H522 cells assessed as cell growth inhibition at 10 uM incubated for 48 hrs by sulforhodamine B assay relative to control; type: functional; how it was run: as §1
NCI-H23 = experiment: Antiproliferative activity against human NCI-H23 cells assessed as cell growth inhibition at 10 uM incubated for 48 hrs by sulforhodamine B assay relative to control; type: functional; how it was run: as §1
EKVX = experiment: Antiproliferative activity against human EKVX cells assessed as cell growth inhibition at 10 uM incubated for 48 hrs by sulforhodamine B assay relative to control; type: functional; how it was run: as §3
SR = experiment: Antiproliferative activity against human SR cells assessed as cell growth inhibition at 10 uM incubated for 48 hrs by sulforhodamine B assay relative to control; type: functional; how it was run: as §1
RPMI-8226 = experiment: Antiproliferative activity against human RPMI-8226 cells assessed as cell growth inhibition at 10 uM incubated for 48 hrs by sulforhodamine B assay relative to control; type: functional; how it was run: as §1
MOLT-4 = experiment: Antiproliferative activity against human MOLT-4 cells assessed as cell growth inhibition at 10 uM incubated for 48 hrs by sulforhodamine B assay relative to control; type: functional; how it was run: as §1
CCRF-CEM = experiment: Antiproliferative activity against human CCRF-CEM cells assessed as cell growth inhibition at 10 uM incubated for 48 hrs by sulforhodamine B assay relative to control; type: functional; how it was run: as §2
SW-620 = experiment: Antiproliferative activity against human SW620 cells assessed as cell growth inhibition at 10 uM incubated for 48 hrs by sulforhodamine B assay relative to control; type: functional; how it was run: as §1
HOP-92 = experiment: Antiproliferative activity against human HOP-92 cells assessed as cell growth inhibition at 10 uM incubated for 48 hrs by sulforhodamine B assay relative to control; type: functional; how it was run: as §3

Structure (SMILES) | inhibition at 10 µM (Hs-578T) [%] | inhibition at 10 µM (MDA-MB-231) [%] | inhibition at 10 µM (MCF7) [%] | inhibition at 10 µM (PC-3) [%] | inhibition at 10 µM (UO-31) [%] | inhibition at 10 µM (SN12C) [%] | inhibition at 10 µM (ACHN) [%] | inhibition at 10 µM (786-0) [%] | inhibition at 10 µM (NCI/ADR-RES) [%] | inhibition at 10 µM (OVCAR-3) [%] | inhibition at 10 µM (SK-MEL-5) [%] | inhibition at 10 µM (SK-MEL-2) [%] | inhibition at 10 µM (LOX IMVI) [%] | inhibition at 10 µM (U-251) [%] | inhibition at 10 µM (SF-539) [%] | inhibition at 10 µM (SF-268) [%] | inhibition at 10 µM (NCI-H522) [%] | inhibition at 10 µM (NCI-H23) [%] | inhibition at 10 µM (EKVX) [%] | inhibition at 10 µM (SR) [%] | also measured
c1cn2cc(-c3ccc4c(c3)ncn4C3CCCCC3)nc(-c3ccc4ncn(C5CCCCC5)c4c3)c2n1 | 23.6 | 28.9 | 19.1 | 45 | 25.6 | 20.5 | 5.48 | 25.8 | 27 | 3.05 | 36.8 | 13.7 | 25.9 | 38.7 | 35.7 | 18.4 | 28.5 | 20.5 | 60.2 | 50 | logD at 1.417 h [1]: 1.9; inhibition at 10 µM (A498): 16.3%; inhibition at 10 µM (IGROV-1): 8.51%; inhibition at 10 µM (M14): 6.98%; inhibition at 10 µM (SF-295): 50.6%; inhibition at 10 µM (HCT-116): 29.1%; inhibition at 10 µM (RPMI-8226): 70.8%; inhibition at 10 µM (MOLT-4): 56.9%; inhibition at 10 µM (CCRF-CEM): 46.1%
Fc1ccccc1-c1cn2ccnc2c(-c2ccc3ncn(C4CCCCC4)c3c2)n1 | 5.26 | 21.3 | 11.2 | 32.6 | 22.9 | 10.1 | 13.2 | 2.94 | 4.51 | 0.17 | 6.5 | 10.5 | 5.77 | 11.4 | 4.51 | 6.04 | 17.8 | 4.16 | 16 | 16.3 | logD at 1.417 h [1]: 1.95; inhibition at 10 µM (M14): 2.92%; inhibition at 10 µM (SF-295): 10.4%; inhibition at 10 µM (SW-620): 9.53%; inhibition at 10 µM (HCT-116): 25.8%; inhibition at 10 µM (HOP-92): 37%; inhibition at 10 µM (RPMI-8226): 42.4%; inhibition at 10 µM (MOLT-4): 22.5%; inhibition at 10 µM (CCRF-CEM): 22.5%
c1ccc(Cn2cnc3ccc(-c4nc(-c5cccc6ccccc56)cn5ccnc45)cc32)cc1 | 5.98 | 28.7 | 29.2 | 31.4 | 31.3 | 5.62 | 12.3 | 12.4 | 5.83 | 1.44 | 9.69 | 16.9 | 16.5 | 5.53 | 4.22 | 10.3 | 29.3 | 10.4 | 24.6 | 12.4 | logD at 1.417 h [1]: 2; inhibition at 10 µM (A498): 6.74%; inhibition at 10 µM (IGROV-1): 11.3%; inhibition at 10 µM (M14): 4.41%; inhibition at 10 µM (SF-295): 8.22%; inhibition at 10 µM (HCT-116): 32.9%; inhibition at 10 µM (HOP-92): 42.5%; inhibition at 10 µM (RPMI-8226): 26.9%; inhibition at 10 µM (MOLT-4): 22.3%; inhibition at 10 µM (CCRF-CEM): 6.22%
Brc1cn2ccnc2c(-c2ccc3ncn(C4CCCCC4)c3c2)n1 | 16.1 | 24.2 | 47.6 | 17.2 | 37.6 | 6.47 | 11.5 | 10 | 8.82 | 15.8 | 13.4 | 10.2 | 15.2 | 1.5 | 10 | 17.1 | 16.2 | 10.2 | 12 | 26.8 | inhibition at 10 µM (IGROV-1): 6.6%; inhibition at 10 µM (HOP-92): 30.7%; inhibition at 10 µM (RPMI-8226): 14.9%; inhibition at 10 µM (MOLT-4): 26.3%; inhibition at 10 µM (CCRF-CEM): 7.68%
Fc1ccc(-c2cn3ccnc3c(-c3ccc4ncn(C5CCCCC5)c4c3)n2)cc1 | 17.6 | 15.8 | 9.17 | 53.6 | 37.8 | 3.97 | 9.02 | 11.2 | 0.69 | 7.88 | 7.36 | 9.82 | 3.5 | 7.94 | 17.3 | 10.7 | 15.5 | 2.36 | 10.5 | 20.4 | logD at 1.417 h [1]: 2.01; inhibition at 10 µM (M14): 2.98%; inhibition at 10 µM (SF-295): 7.93%; inhibition at 10 µM (SW-620): 8.38%; inhibition at 10 µM (HCT-116): 18%; inhibition at 10 µM (HOP-92): 35.2%; inhibition at 10 µM (RPMI-8226): 50.1%; inhibition at 10 µM (MOLT-4): 25.2%; inhibition at 10 µM (CCRF-CEM): 33.4%
Cc1cccc(-c2cn3ccnc3c(-c3ccc4ncn(Cc5ccccc5)c4c3)n2)c1 | 8.47 | 28.4 | 22.2 | 24.8 | 41.7 | 4.72 | 12.4 | 21.4 | 12.1 | 13.9 | 10.1 | 6.34 | 14.8 | 19.4 | 7.28 | 7.22 | 28.4 | 9.09 | 22.3 | 11 | logD at 1.417 h [1]: 2.16; inhibition at 10 µM (A498): 22.1%; inhibition at 10 µM (IGROV-1): 9.51%; inhibition at 10 µM (SF-295): 14.3%; inhibition at 10 µM (HCT-116): 36.7%; inhibition at 10 µM (HOP-92): 28.7%; inhibition at 10 µM (RPMI-8226): 37.5%; inhibition at 10 µM (MOLT-4): 36.9%; inhibition at 10 µM (CCRF-CEM): 21.1%

— ChEMBL document CHEMBL5247578, “Effective synthesis of benzimidazoles-imidazo[1,2-a]pyrazine conjugates: A comparative study of mono-and bis-benzimidazoles for antitumor activity” (Eur J Med Chem, 2019)
